One experiment relates to MDA-MB-231. Put plainly: Cytotoxicity against human MDA-MB-231 cells by MTT assay. It is filed as functional, cell-based. A digest of the protocol:
(§1)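 Human cancer cell lines were obtained from ATCC. Viability was read colorimetrically by MTT reduction, with doxorubicin as the positive control. IC50 values were derived in µM.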
Background: Tetrazolium dyes change colour on reduction, which living cells bring about.

In the next experiment the test system is HepG2. In words: Cytotoxicity against human HepG2 cells by MTT assay. It is filed as functional, cell-based. A digest of the protocol:
as §1

The test system of the next experiment is A549. In words: Cytotoxicity against human A549 cells by MTT assay. The class given is functional, cell-based. A digest of the protocol:
as §1

The test system of the next experiment is MCF7. In words: Cytotoxicity against human MCF7 cells by MTT assay. It is filed as functional, cell-based. Summed up: as §1
Experiment [1] can be described thus: Cytotoxicity against human Hep3B cells by MTT assay. It is filed as functional, cell-based, Hep 3B2. Summed up:
as §1

As usually defined, the IC50 is the concentration needed to halve the response being measured. Read a high IC50 as weaker potency.

For the compound `C/C(=C\CC[C@]1(C)CC[C@H]([C@@H](C)C(=O)O)OO1)CCC12OC1(C)CCCC2(C)C` (stereo partly drawn) [NEGOMBATOPEROXIDE A], the IC50 (in the experiment with MDA-MB-231; in the experiment on HepG2; in the experiment on A549; in the experiment on MCF7; in experiment [1]) was > 50 µM throughout.
With `C=C1CCCC(C)(C)C1CC[C@@](C)(O)CC[C@@H](O)[C@@H](C)C(=O)OC` (stereo partly drawn) [NEGOMBATODIOL], the IC50 (in the experiment on MDA-MB-231; in the experiment with HepG2; in the experiment on A549; in the experiment on MCF7; in experiment [1]) was > 50 µM throughout.
`COc1cccc2c1C(=O)c1c(O)c3c(c(O)c1C2=O)C[C@@](O)(C(=O)CO)C[C@@H]3O[C@H]1C[C@H](N)[C@H](O)[C@H](C)O1` [DOXORUBICIN]: the IC50 in the experiment on MDA-MB-231 came to 0.24 µM; in the experiment with HepG2, 0.19 µM; in experiment [1], 0.14 µM.
For the compound `CC(=O)CCCC(C)(C)C(=O)CCC(C)=O`, the IC50 (in the experiment on MDA-MB-231; in the experiment on HepG2; with A549; in the experiment on MCF7; in experiment [1]) was > 50 µM throughout.
`C=C1CCCC(C)(C)C1CC[C@@]1(C)CC[C@H]([C@@H](C)C(=O)O)OO1` (stereo partly drawn) [NAPAPUIN B]: the IC50 in the experiment on MDA-MB-231 stood at 0.3 µM; with HepG2, 0.9 µM; in the experiment with A549 it was 0.6 µM; in the experiment with MCF7, 5.9 µM; in experiment [1], 41.3 µM.
For the compound `C=C1CCCC(C)(C)C1CC[C@]1(C)CCC(=O)O1` (stereo partly drawn) [NEGOMBATOLACTONE], the IC50 (in the experiment with MDA-MB-231; in the experiment with HepG2; in the experiment with A549; in the experiment on MCF7; in experiment [1]) was > 50 µM each time.
For `CC(=O)/C=C/C[C@]1(C)CC[C@H]([C@@H](C)C(=O)O)OO1` [NEGOMBATOPEROXIDE B], the concentration for half-maximal inhibition (IC50) (with MDA-MB-231; with HepG2; in the experiment on A549; with MCF7; in experiment [1]) was > 50 µM each time.
Consider `C[C@@H](C(=O)O)[C@H]1CC[C@@](C)(C/C=C/C2(C)CCC(=O)O2)OO1` (stereo partly drawn) [NEGOMBATOPEROXIDE C/D], for which the half-inhibitory concentration (IC50) (with MDA-MB-231; with HepG2; in the experiment on A549; in the experiment on MCF7; in experiment [1]) was > 50 µM in each case.
With `C=C1CCCC(C)(C)C1CC[C@]1(C)CC[C@H]([C@@H](C)C(=O)OC)OO1` (stereo partly drawn) [NUAPAPUIN B], the IC50 with MDA-MB-231 came out at 3.5 µM; with HepG2, 2.9 µM; in the experiment on A549 it was 5.38 µM; in the experiment with MCF7, 38.5 µM; in experiment [1], 23.7 µM.
Consider `COC(=O)[C@@H](C)[C@@H]1CC[C@](C)(CCC(=O)C(C)(C)CCCC(C)=O)OO1` [DIACARPEROXIDE B], for which the IC50 (in the experiment with MDA-MB-231; in the experiment with HepG2; in the experiment with A549; with MCF7; in experiment [1]) was 11.9 µM in each case.

These data come from ChEMBL document CHEMBL1221371, “Norterpenoids and related peroxides from the formosan marine sponge Negombata corticata” (J Nat Prod, 2010).
